# Measured values published in publication PMC5378063 (Medicinal chemistry (Shariqah (United Arab Emirates)), 2009).
# Experiments:
# [1] = tested on: M.intracellulare ATCC15984; assay: MIC, agar dilution method; assay type: cell-based
# nonreplicating Mtb = assay: Killing of nonreplicating bacteria, Wayne low oxygen model; assay type: cell-based, Mycobacterium tuberculosis
# Procedure, shortened: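 Aerobic preculture diluted 100-fold into tubes sealed with rubber septa, degassed with N₂ and held anaerobically for 24 days, into nonreplicating phase 2 of a modified Wayne model. Test compound in degassed solution was added and incubation continued for 96 h. Suspensions were then diluted and plated, grown aerobically at 37 °C, and colonies counted.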
# M.fortuitum NIHJ1615 = assay: MIC, agar dilution method; assay type: cell-based
# bacterial growth = assay: In vitro rescue studies with vitamin K supplementation; assay type: cell-based; conditions: 22a ~2μM; vitamin K even at 400 μM
# [2] = tested on: M.tuberculosis H37Rv INHr; assay: MIC, agar dilution method; assay type: cell-based, Mycobacterium tuberculosis
# M.tuberculosis H37Rv = assay: MIC, agar dilution method; assay type: cell-based, Mycobacterium tuberculosis
# M.avium Flamingo = assay: MIC, agar dilution method; assay type: cell-based
# M.aurum = assay: MIC, agar dilution method; assay type: cell-based
# M.smegmatis Takeo = assay: MIC, agar dilution method; assay type: cell-based
# DosS or DosR = assay: DosS/DosR upregulation; assay type: cell-based, Mycobacterium tuberculosis; conditions: unpublished data
# M.bovis BCG Tokyo = assay: MIC, agar dilution method; assay type: cell-based
# [3] = tested on: M.tuberculosis H37Rv RFPr; assay: MIC, agar dilution method; assay type: cell-based, Mycobacterium tuberculosis
# [4] = 10 μg/mL, 96 h exposure after 24 days anaerobic
# [5] = Mycobacterium intracellulare, ATCC15984
# [6] = Mycobacterium tuberculosis, H37RV
# [7] = Mycobacterium tuberculosis variant bovis BCG, BCG
structure (smiles),measurement,setting,value
"C=CCN(C)CCCCCCCCOc1ccc(C(=O)c2ccc(Cl)cc2)c(O)c1 [22a, allylaminomethanone-A]",MIC,"[1]; M.intracellulare ATCC15984, agar dilution",6.3 µg/mL
same,more effective in killing nonreplicating bacteria than ethambutol,nonreplicating Mtb; [4],320 fold
same,more effective in killing nonreplicating bacteria than isoniazid,nonreplicating Mtb; [4],180 fold
same,more effective in killing nonreplicating bacteria than rifampicin,nonreplicating Mtb; [4],3 fold
same,colonies after treatment of nonreplicating Mtb,"nonreplicating Mtb; 50 μg/mL, 96 h exposure",no countable colonies
same,MIC,M.fortuitum NIHJ1615,12.5 µg/mL
same,rescue of bacterial growth by supplementation with vitamin K,bacterial growth,not completely rescued
same,MIC,"[2]; M.tuberculosis H37Rv INHr, agar dilution",1.5 µg/mL
same,MIC,"M.tuberculosis H37Rv; M.tuberculosis H37Rv, agar dilution",1.0 µg/mL
same,MIC,"M.avium Flamingo; M.avium Flamingo, agar dilution",6.3 µg/mL
same,MIC,M.aurum,6.3 µg/mL
same,MIC,M.smegmatis Takeo,12.5 µg/mL
same,upregulation of DosS or DosR,DosS or DosR,did not upregulate
same,MIC,"M.bovis BCG Tokyo; M.bovis BCG Tokyo, agar dilution",3.1 µg/mL
same,MIC,"[3]; M.tuberculosis H37Rv RFPr, agar dilution",1.5 µg/mL
"NNC(=O)c1ccncc1 [INH, isoniazid]",MIC,[1]; [5],12.5 µg/mL
same,MIC,[2]; [6],> 25 µg/mL
same,MIC,M.tuberculosis H37Rv; [6],0.1 µg/mL
same,MIC,M.avium Flamingo; Mycobacterium avium,> 25 µg/mL
same,MIC,M.bovis BCG Tokyo; [7],0.1 µg/mL
same,MIC,[3]; [6],0.05 µg/mL
"CO[C@H]1/C=C/O[C@@]2(C)Oc3c(C)c(O)c4c(O)c(c(/C=N/N5CCN(C)CC5)c(O)c4c3C2=O)NC(=O)/C(C)=C\C=C\[C@H](C)[C@H](O)[C@@H](C)[C@@H](O)[C@@H](C)[C@H](OC(C)=O)[C@@H]1C [RFP, rifampicin]",MIC,[1]; [5],3.1 µg/mL
same,MIC,M.tuberculosis H37Rv; [6],0.2 µg/mL
same,MIC,M.avium Flamingo; Mycobacterium avium,3.1 µg/mL
same,MIC,M.bovis BCG Tokyo; [7],0.1 µg/mL
same,MIC,[3]; [6],> 25 µg/mL
